Source: ChEMBL document CHEMBL3860088, “Design, synthesis, and evaluation of novel porcupine inhibitors featuring a fused 3-ring system based on the 'reversed' amide scaffold” (Bioorg Med Chem, 2016)
Activity calls are given as the source filed them. The rule behind the calls is not given here.

Columns and labels:
[1] = Solubility of the compound in FaSSIF at pH 6.5 at 4 mg/ml by LC-MS/MS analysis; assay type: physicochemical
Procedure, shortened: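 HCl salt suspended at 4 mg/mL in FaSSIF (pH 6.5), shaken 1 h, then equilibrated overnight at room temperature. After centrifugation, supernatant concentration was measured by LC-MS/MS.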

[2] = target: T1, Protein-serine O-palmitoleoyltransferase porcupine (Mus musculus, UniProt Q9JJJ7); experiment: Inhibition of porcupine in mouse L Wnt3A cells co-cultured with HEK293 cells after 48 hrs by Super-top flash reporter gene assay; assay type: cell-based
T1 sequence (Q9JJJ7 whole entry): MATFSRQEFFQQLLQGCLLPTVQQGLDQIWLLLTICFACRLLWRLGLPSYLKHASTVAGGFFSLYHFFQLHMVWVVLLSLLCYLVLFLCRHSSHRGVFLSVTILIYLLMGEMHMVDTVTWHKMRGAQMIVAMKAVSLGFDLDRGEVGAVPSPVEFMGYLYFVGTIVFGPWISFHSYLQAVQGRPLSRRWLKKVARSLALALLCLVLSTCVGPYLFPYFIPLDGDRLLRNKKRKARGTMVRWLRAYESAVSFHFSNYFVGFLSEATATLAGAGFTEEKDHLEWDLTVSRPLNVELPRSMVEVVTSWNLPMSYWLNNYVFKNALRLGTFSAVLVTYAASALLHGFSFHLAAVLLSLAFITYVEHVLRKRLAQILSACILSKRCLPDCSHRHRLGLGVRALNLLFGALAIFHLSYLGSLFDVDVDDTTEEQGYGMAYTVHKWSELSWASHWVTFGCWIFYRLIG
Procedure, shortened: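 Readout was luminescence inhibition in a co-culture of Wnt-producing LWnt3A cells with Wnt-responding HEK293 cells. Values are geometric means of at least two runs ± SEM, with a reference inhibitor run as a standard in every assay.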

[3] = target: T2, Protein-serine O-palmitoleoyltransferase porcupine (Homo sapiens) (UniProt Q9H237); experiment: Inhibition of porcupine in HEK293T cells transfected with pLibin-WNT3A plasmid assessed as reduction in Wnt3A secretion into cell culture medium at 0.1 uM after 48 hrs by Western blot method; assay type: cell-based; conditions: HEK-293T
T2 sequence (whole entry): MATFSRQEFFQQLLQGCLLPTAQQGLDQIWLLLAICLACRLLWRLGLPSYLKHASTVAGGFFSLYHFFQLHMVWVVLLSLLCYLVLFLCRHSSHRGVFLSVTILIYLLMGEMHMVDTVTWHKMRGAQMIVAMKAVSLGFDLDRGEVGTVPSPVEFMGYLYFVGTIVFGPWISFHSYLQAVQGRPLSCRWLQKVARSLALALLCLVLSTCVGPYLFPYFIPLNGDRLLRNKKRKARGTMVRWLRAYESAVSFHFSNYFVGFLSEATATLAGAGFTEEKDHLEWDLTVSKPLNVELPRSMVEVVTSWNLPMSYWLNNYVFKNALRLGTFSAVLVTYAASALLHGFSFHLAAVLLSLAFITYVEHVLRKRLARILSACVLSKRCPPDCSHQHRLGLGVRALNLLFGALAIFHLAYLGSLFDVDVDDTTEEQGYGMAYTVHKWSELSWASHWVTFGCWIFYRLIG
Procedure, shortened: (§1)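 Cells were HEK293T transfected with pLinbin-Wnt3A plasmid or vehicle control, then exposed to compound (0.1 µM) or left untreated. After 48 h, Western blot was run on both the cell lysate and the culture medium to follow Wnt3A.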

[4] = Effect on Wnt3A level in HEK293T cells transfected with pLibin-WNT3A plasmid at 0.1 uM after 48 hrs by Western blot method; assay type: ADME, cell-based; conditions: human, hek-293t; procedure, shortened: as §1
[5] = Chemical stability in simulated gastric fluid assessed as remaining compound levels at 200 uM at 40 degC after 24 hrs by HPLC method; assay type: ADME; conditions: read-out: Stability
Procedure, shortened: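 Test compound held at 200 µM in simulated gastric fluid, 40 °C for 24 h; remaining compound then assessed.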

[6] = Metabolic stability in rat plasma assessed as remaining compound levels at 1 uM after 8 hrs by LC-MS/MS analysis; assay type: ADME, cell-free; conditions: read-out: Stability
[7] = Intrinsic clearance in human liver microsomes at 1 uM preincubated for 10 mins followed by NADPH addition measured for 30 to 60 mins by LC-MS/MS analysis; assay type: ADME; conditions: read-out: CLH
[8] = Intrinsic clearance in rat liver microsomes at 1 uM preincubated for 10 mins followed by NADPH addition measured for 30 to 60 mins by LC-MS/MS analysis; assay type: ADME; conditions: read-out: CLH
[9] = Intrinsic clearance in mouse liver microsomes at 1 uM preincubated for 10 mins followed by NADPH addition measured for 30 to 60 mins by LC-MS/MS analysis; assay type: ADME; conditions: read-out: CLH
[10] = Half life in human liver microsomes at 1 uM preincubated for 10 mins followed by NADPH addition measured for 30 to 60 mins by LC-MS/MS analysis; assay type: ADME
[11] = Half life in rat liver microsomes at 1 uM preincubated for 10 mins followed by NADPH addition measured for 30 to 60 mins by LC-MS/MS analysis; assay type: ADME
[12] = Half life in mouse liver microsomes at 1 uM preincubated for 10 mins followed by NADPH addition measured for 30 to 60 mins by LC-MS/MS analysis; assay type: ADME
CYP3A4 = CYP3A4 (Homo sapiens, UniProt P08684); experiment: Inhibition of CYP3A4 in human liver microsomes at 10 uM using midazolam as substrate preincubated for 10 mins followed by NADPH addition measured after 10 mins by LC-MS/MS analysis; assay type: ADME; conditions: probe midazolam
Chain of CYP3A4 (P08684 whole entry): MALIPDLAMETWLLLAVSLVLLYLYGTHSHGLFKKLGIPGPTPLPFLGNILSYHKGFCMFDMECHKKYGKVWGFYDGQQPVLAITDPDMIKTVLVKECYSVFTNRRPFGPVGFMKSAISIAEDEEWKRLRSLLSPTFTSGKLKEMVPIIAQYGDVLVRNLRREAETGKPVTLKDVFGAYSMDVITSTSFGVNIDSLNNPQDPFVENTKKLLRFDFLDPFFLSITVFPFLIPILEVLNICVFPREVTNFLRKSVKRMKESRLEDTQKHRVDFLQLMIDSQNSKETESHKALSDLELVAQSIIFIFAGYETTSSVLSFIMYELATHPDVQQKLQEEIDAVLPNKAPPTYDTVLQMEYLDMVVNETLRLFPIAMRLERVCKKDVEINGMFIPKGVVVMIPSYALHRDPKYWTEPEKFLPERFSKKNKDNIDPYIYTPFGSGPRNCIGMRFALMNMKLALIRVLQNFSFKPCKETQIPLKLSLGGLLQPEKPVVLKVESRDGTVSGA

CYP2C9 = CYP2C9 (Homo sapiens, UniProt P11712); experiment: Inhibition of CYP2C9 in human liver microsomes at 10 uM preincubated for 10 mins followed by NADPH addition measured after 10 mins by LC-MS/MS analysis; assay type: ADME
Chain of CYP2C9 (P11712 whole entry): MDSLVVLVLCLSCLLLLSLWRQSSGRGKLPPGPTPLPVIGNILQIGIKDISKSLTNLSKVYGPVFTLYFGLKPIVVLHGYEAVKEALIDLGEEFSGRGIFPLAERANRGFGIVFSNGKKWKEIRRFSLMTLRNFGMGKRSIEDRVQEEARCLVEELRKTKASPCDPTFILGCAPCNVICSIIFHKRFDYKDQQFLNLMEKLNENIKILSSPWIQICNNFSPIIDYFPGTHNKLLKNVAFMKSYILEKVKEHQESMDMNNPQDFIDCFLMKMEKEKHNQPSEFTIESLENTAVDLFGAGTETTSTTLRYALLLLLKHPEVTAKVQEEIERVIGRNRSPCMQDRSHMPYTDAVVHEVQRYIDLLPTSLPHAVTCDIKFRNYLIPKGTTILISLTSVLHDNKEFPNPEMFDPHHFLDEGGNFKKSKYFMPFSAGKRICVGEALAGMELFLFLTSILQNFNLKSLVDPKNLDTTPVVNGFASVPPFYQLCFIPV

CYP2D6 = CYP2D6 (Homo sapiens, UniProt P10635); experiment: Inhibition of CYP2D6 in human liver microsomes at 10 uM using dextromethorphan as substrate preincubated for 10 mins followed by NADPH addition measured after 10 mins by LC-MS/MS analysis; assay type: ADME; conditions: probe dextromethorphan
Chain of CYP2D6 (P10635 whole entry): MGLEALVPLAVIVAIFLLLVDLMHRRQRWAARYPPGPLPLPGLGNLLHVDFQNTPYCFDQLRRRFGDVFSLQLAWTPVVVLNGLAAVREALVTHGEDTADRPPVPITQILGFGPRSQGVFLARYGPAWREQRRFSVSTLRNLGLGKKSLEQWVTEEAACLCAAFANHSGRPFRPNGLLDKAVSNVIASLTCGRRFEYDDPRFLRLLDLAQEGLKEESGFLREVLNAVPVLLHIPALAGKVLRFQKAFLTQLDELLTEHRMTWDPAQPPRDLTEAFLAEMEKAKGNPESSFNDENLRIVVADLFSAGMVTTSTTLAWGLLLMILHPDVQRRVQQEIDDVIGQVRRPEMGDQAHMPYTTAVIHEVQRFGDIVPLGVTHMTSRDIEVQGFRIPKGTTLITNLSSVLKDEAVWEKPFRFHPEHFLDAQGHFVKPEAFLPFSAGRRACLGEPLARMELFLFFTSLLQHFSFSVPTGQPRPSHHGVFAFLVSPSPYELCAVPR

CYP1A2 = target: T3, CYP1A2 (Homo sapiens, UniProt P05177); experiment: Inhibition of CYP1A2 in human liver microsomes at 10 uM preincubated for 10 mins followed by NADPH addition measured after 10 mins by LC-MS/MS analysis; assay type: ADME
T3 sequence (P05177 whole entry): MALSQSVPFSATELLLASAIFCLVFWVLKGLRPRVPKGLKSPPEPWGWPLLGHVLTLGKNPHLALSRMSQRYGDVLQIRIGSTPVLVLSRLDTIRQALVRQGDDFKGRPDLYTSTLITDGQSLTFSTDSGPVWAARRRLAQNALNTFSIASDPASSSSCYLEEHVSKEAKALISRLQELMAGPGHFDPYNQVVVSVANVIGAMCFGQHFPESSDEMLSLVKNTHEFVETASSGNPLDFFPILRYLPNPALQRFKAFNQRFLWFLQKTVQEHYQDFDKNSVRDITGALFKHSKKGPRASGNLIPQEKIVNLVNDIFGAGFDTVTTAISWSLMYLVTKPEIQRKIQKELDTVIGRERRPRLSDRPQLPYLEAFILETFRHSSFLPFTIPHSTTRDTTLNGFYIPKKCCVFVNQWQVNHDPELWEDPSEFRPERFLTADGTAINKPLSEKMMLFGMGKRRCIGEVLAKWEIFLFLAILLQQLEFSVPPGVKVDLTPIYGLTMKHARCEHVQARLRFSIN

CYP2C19 = CYP2C19 (Homo sapiens, UniProt P33261); experiment: Inhibition of CYP2C19 in human liver microsomes at 10 uM preincubated for 10 mins followed by NADPH addition measured after 10 mins by LC-MS/MS analysis; assay type: ADME
Chain of CYP2C19 (P33261 whole entry): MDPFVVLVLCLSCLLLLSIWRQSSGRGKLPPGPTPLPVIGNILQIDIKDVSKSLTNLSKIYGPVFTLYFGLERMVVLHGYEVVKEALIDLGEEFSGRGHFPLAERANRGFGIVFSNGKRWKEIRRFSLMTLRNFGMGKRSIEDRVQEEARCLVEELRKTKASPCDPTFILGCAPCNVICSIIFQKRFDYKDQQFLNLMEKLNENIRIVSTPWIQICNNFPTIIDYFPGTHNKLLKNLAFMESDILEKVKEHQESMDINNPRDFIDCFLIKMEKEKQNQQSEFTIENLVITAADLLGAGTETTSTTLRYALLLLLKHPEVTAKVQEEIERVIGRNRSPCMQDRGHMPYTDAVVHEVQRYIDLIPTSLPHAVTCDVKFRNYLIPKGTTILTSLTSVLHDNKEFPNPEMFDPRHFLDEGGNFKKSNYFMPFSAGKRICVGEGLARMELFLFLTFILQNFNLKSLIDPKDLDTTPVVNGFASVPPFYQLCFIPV

Cc1cc(-c2ncc(CNC(=O)c3ccc4c(c3)[nH]c3ccccc34)cc2F)ccn1.Cl
solubility [1]: 1.24 µM

Cc1cc(-c2ncc(CNC(=O)c3ccc4c(c3)oc3ccccc34)cc2F)ccn1
IC50 [2]: 3.1 nM

Cc1cc(-c2ncc(CNC(=O)c3ccc4c5ccccc5n(C)c4c3)cc2F)ccn1
IC50 [2]: 175 nM

Cc1cc(-c2ccc(CNC(=O)c3ccc4c(c3)C(F)(F)c3ccccc3-4)cc2)ccn1
IC50 [2]: 60 nM

O=C(NCc1ccc2c(c1)Cc1ccccc1-2)c1ccc(-c2cnccn2)cc1
IC50 [2]: > 1000 nM

O=C(NCc1ccc2c(c1)oc1ccccc12)c1ccc(-c2cnccn2)cc1
IC50 [2]: 701 nM

Cc1cn(-c2ccc(CNC(=O)c3ccc4c(c3)[nH]c3ccccc34)cc2)cn1
IC50 [2]: 119 nM

O=C(NCc1ccc2c(c1)Cc1ccccc1-2)c1ccc(-c2ccccc2)cc1
IC50 [2]: > 1000 nM

Cc1cc(-c2ncc(CNC(=O)c3ccc4c(c3)[nH]c3ccccc34)cc2C)ccn1
IC50 [2]: 10 nM

Cc1cc(-c2ncc(CNC(=O)c3ccc4c(c3)C(F)(F)c3ccccc3-4)cc2F)ccn1
IC50 [2]: 16 nM

Cc1cc(-c2ccc(CNC(=O)c3ccc4c(c3)Cc3ccccc3-4)cc2)ccn1
IC50 [2]: 35 nM

Cc1cc(-c2ccc(CNC(=O)c3ccc4c(c3)C(=O)c3ccccc3-4)cc2)ccn1
IC50 [2]: 85 nM

Cc1cc(-c2ccc(CNC(=O)c3ccc4c5ccccc5n(C)c4c3)cc2)ccn1
IC50 [2]: > 1000 nM

Cc1cc(-c2ncc(CC(=O)Nc3ccc(-c4cnccn4)cn3)cc2C)ccn1 [WNT-974]
IC50 [2]: 0.9 nM | inhibition [3]: Active | Activity [4]: Non-Toxic | remaining at 24 h, 200 µM [5]: 66% | remaining at 8 h, 1 µM [6]: 100% | CLint scaled at 1 µM [7]: 2 mL/min/kg | CLint scaled at 1 µM [8]: 3 mL/min/kg | CLint scaled at 1 µM [9]: 22 mL/min/kg | half-life at 1 µM [10]: 9.35 h | half-life at 1 µM [11]: 12.8 h | half-life at 1 µM [12]: 4.62 h

O=C(NCc1ccc(-n2ccnc2)cc1)c1ccc2c(c1)[nH]c1ccccc12
IC50 [2]: 314 nM

Cc1cc(-c2ncc(CNC(=O)c3ccc4c(c3)[nH]c3ccccc34)cc2F)ccn1 [listing 1 of 2 here]
inhibition at 10 min, 10 µM (CYP3A4): 69% | IC50 [2]: 0.5 nM | Activity [4]: Non-Toxic | remaining at 24 h, 200 µM [5]: 100% | remaining at 8 h, 1 µM [6]: 100% | CLint scaled at 1 µM [7]: 57 mL/min/kg | CLint scaled at 1 µM [8]: 24 mL/min/kg | CLint scaled at 1 µM [9]: 109 mL/min/kg | half-life at 1 µM [10]: 0.517 h | half-life at 1 µM [11]: 1.33 h | half-life at 1 µM [12]: 0.917 h | inhibition at 10 min, 10 µM (CYP2C9): 31% | inhibition at 10 min, 10 µM (CYP2D6): 37% | inhibition at 10 min, 10 µM (CYP1A2): 73% | inhibition at 10 min, 10 µM (CYP2C19): 59%

Cc1cc(-c2ccc(CNC(=O)c3ccc4c(c3)[nH]c3ccccc34)cn2)ccn1
IC50 [2]: 6.2 nM

Cc1cc(-c2ncc(CNC(=O)c3ccc4c(c3)Cc3ccccc3-4)cc2F)ccn1
IC50 [2]: 9.2 nM

Cc1cc(-c2ccc(CNC(=O)c3ccc4c(c3)[nH]c3ccccc34)cc2)ccn1.Cl
solubility [1]: 0.16 µM

O=C(NCc1ccc2cnccc2c1)c1ccc2c(c1)[nH]c1ccccc12
IC50 [2]: 207 nM

Cc1cc(-c2ncc(CNC(=O)c3ccc4c(c3)C(=O)c3ccccc3-4)cc2F)ccn1
IC50 [2]: 44 nM

Cc1cc(-c2ccc(CNC(=O)c3ccc(-c4ccccc4)cc3)cc2)ccn1
IC50 [2]: 1 nM

Cc1cc(-c2ccc(CNC(=O)c3ccc4c(c3)oc3ccccc34)cc2)ccn1
IC50 [2]: 9.1 nM

O=C(NCc1ccc(-c2ccncc2)cc1)c1ccc2c(c1)[nH]c1ccccc12
IC50 [2]: 18 nM

N#Cc1ccc2cc(CNC(=O)c3ccc4c(c3)[nH]c3ccccc34)ccc2c1
IC50 [2]: 13 nM

Cn1nccc1-c1ccc(CNC(=O)c2ccc3c(c2)[nH]c2ccccc23)cc1
IC50 [2]: 130 nM

Cc1cc(-c2ncc(CNC(=O)c3ccc4c(c3)[nH]c3ccccc34)cc2F)ccn1 [listing 2 of 2 here]
inhibition [3]: Active

Cc1cc(-c2ccc(CNC(=O)c3ccc4c(c3)[nH]c3ccccc34)nc2)ccn1
IC50 [2]: 18 nM

Cc1cc(-c2ccc(CNC(=O)c3ccc4c(c3)[nH]c3ccccc34)cc2)ccn1 [listing 1 of 2 here]
inhibition at 10 min, 10 µM (CYP3A4): 7% | IC50 [2]: 7.5 nM | Activity [4]: Non-Toxic | remaining at 24 h, 200 µM [5]: 100% | remaining at 8 h, 1 µM [6]: 100% | CLint scaled at 1 µM [7]: 59 mL/min/kg | CLint scaled at 1 µM [8]: 7 mL/min/kg | CLint scaled at 1 µM [9]: 141 mL/min/kg | half-life at 1 µM [10]: 0.5 h | half-life at 1 µM [11]: 4.62 h | half-life at 1 µM [12]: 0.717 h | inhibition at 10 min, 10 µM (CYP2C9): -22% | inhibition at 10 min, 10 µM (CYP2D6): 9% | inhibition at 10 min, 10 µM (CYP1A2): 64% | inhibition at 10 min, 10 µM (CYP2C19): 8%

Cc1cc(-c2ccc(CNC(=O)c3ccc4c(c3)[nH]c3ccccc34)cc2)ccn1 [listing 2 of 2 here]
inhibition [3]: Active
